Screens (PubChem)
rCAG binder-1: binders of r(CAG) RNA repeats, primary screen, biochemical, fluorescence. r(CAG) RNA repeat, TO-PRO-1 dye displacement fluorescence. inhibition, % at 3 µM. 370,000 tested, 1.3% active;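 active = inhibition above the plate cutoff, the mean of all test compounds on that plate plus 3 SD, cut at about 35% in these data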;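 note: higher means more dye released from RNA so lower well fluorescence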
B2AR ag: beta2AR agonists driving receptor internalization, primary screen, cell-based, FAP fluorogen, flow cytometry; Beta-2 adrenergic receptor (Homo sapiens), P07550; 340,000 tested, 0.43% active; response, % (no concentration beside the values); AID 504454, 2011; Am2.2-beta2AR cells;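 active = response above a set limit, near 3 SD of response in nonfluorescent compounds, cut at about 42% in these data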
Target sequence (P07550 whole entry, looked up): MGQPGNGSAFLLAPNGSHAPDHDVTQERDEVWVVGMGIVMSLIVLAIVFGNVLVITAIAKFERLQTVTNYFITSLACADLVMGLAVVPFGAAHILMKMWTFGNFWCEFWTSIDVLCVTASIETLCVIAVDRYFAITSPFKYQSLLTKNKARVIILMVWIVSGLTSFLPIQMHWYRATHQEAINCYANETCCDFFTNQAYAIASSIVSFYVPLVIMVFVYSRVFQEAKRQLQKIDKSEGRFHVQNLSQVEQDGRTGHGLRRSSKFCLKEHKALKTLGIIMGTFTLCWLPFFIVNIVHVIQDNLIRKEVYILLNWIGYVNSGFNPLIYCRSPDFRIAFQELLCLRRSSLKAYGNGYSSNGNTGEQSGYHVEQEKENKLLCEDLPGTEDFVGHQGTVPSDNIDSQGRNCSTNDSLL
MPTP inh: mitochondrial permeability transition pore inhibitors, primary screen, biochemical, isolated mouse mitochondria, absorbance. 360,000 tested, 1.4% active. Ca2+ swelling absorbance, 30 min. inhibition, % at 10 µM;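 active = inhibition of 50% or more, scaled per plate between neutral and stimulator controls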
Exocytosis inh: LAMP-1 surface exposure blockers, TALL-104 cells – cell-based, flow cytometry, MLPCN library, primary screen; TALL-104 LAMP-1 surface exposure; cells stimulated with thapsigargin and PMA; inhibition, % at 10 µM; 360,000 tested, 0.66% active;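 active = inhibition above about 55%, limit read from the data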
T cell HTS: modulators of CD8 T cell-vesicle binding, primary screen, mouse 2C CD8+ T cells, flow cytometry; 2C CD8+ T cell-vesicle binding; active compounds read low; AID 2052, 2009; response (vesicle binding), % at 7 µM; 330,000 tested, 0.068% active;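 active = response, share of CD8 T cells binding vesicles, and their 90th percentile fluorescence all below set limits, cut at about 80% in these data, passing the limit was not always enough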;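 note: values below 100% mean blocked vesicle binding to the CD8+ T cells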
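Benchmarks: naked versus QL9-loaded vesicles / Assay system: purified 2C TCR transgenic mouse naive CD8+ T cells / Technique: high-throughput flow cytometry with anti-B7-1 and anti-CD8 staining / Timing: Cell–vesicle co-incubation 1.5 h at 37 °C, staining 20 min on ice / Read-out: percent CD8+ FL2 mean versus row control / Probe or stimulus: QL9-loaded Drosophila micro-vesicles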
V-ATPase pHluor: regulators of yeast V-ATPase proton pumping, primary screen, pHLuorin cytosolic pH fluorescence; S. cerevisiae; response, % at 10 µM; 350,000 tested, 0.37% active; in the data active = response mostly above about 7.3%, no sharp cut-off; inactive = mostly below about 5.4%; note: actives read high
rCAG bind conf: small molecules binding CAG repeat RNA – biochemical, fluorescence, confirmation. r(CAG) RNA repeat, TO-PRO-1 dye displacement fluorescence. 4,300 tested, 70% active. shares compounds with rCAG binder-1. inhibition, % at 3 µM;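 active = inhibition above a per-plate cutoff, the mean inhibition of sample wells plus 3 SD, cut at about 35% in these data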;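 note: loss of TO-PRO-1 fluorescence as compound displaces dye from 1x1 AA loop RNA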
dCAG dye counter: displacement of TO-PRO-1 from CAG DNA duplex, counter-screen for rCAG RNA repeat binder project, biochemical, fluorescence, TO-PRO-1 dye, d(CAG) DNA oligo | d(CAG) DNA oligo TO-PRO-1 dye displacement | inhibition, % at 3 µM | 4,300 tested, 94% active | shares compounds with rCAG binder-1;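 active = inhibition above its plate's cutoff, the mean test-well inhibition plus 3 SD, cut at about 4.8% in these data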;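 note: hits displace the dye from DNA and so lower well fluorescence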
DNA CAG DR: inhibitors of DNA CAG/GTC TO-PRO-1 complex, dose response, counter-screen for rCAG RNA repeat binder project, biochemical, fluorescence, TO-PRO-1 dye; IC50, µM; 250 tested, 20% active; DNA CAG/GTC duplex TO-PRO-1 dye displacement fluorescence; AID 686960, 2013; shares compounds with rCAG binder-1; in the data active = IC50 below about 10 µM
dCAG DNA bind: TO-PRO-1 dye complex inhibitors on d(CAG) DNA, dose response, counter-screen, biochemical, fluorescence, late stage. d(CAG) DNA duplex TO-PRO-1 dye displacement. 30 tested, 80% active. AID 720649, 2013. shares compounds with rCAG binder-1. IC50, µM
rCAG binder-2: molecules binding r(CAG) RNA repeats, late stage dose response, late-stage follow-up, biochemical, fluorescence, dose response, powder samples | r(CAG) RNA TO-PRO-1 dye displacement | shares compounds with rCAG binder-1 | IC50, µM | 30 tested, 100% active
A number is an active result; . = inactive; / = no result shown. Rows were chosen to be rich in hits. Some 3.8% of all compounds tested hit in one or more screens of this group. Unless noted, the rule behind the calls is not given here.

SMILES	rCAG binder-1	B2AR ag	MPTP inh	Exocytosis inh	T cell HTS	V-ATPase pHluor	rCAG bind conf	dCAG dye counter	others
Cn1cccc1/C=C1\C(=O)NC(=O)N(Cc2ccco2)C1=O	40	.	.	.	/	.	.	.
O=C(N/N=C/c1c(O)n(CCC2=CCCCC2)c(=O)[nH]c1=O)c1ccccc1	46	.	.	.	.	.	40	11
Cc1cc(/C=C2\C(=O)NC(=O)N(c3cccc(F)c3)C2=O)c(C)n1-c1ccc(C(=O)O)c(Cl)c1	.	.	.	.	.	.	/	/
Cc1ccc(-n2c(C)cc(/C=C3/C(=O)NC(=O)N(Cc4ccco4)C3=O)c2C)cc1	.	.	.	.	.	.	/	/
Nc1ccccc1N=Cc1c(O)n(CCC2=CCCCC2)c(=O)[nH]c1=O	.	.	.	.	.	.	/	/
O=C(NP(=O)(N1CC1)N1CC1)c1cc(I)ccc1I	.	.	.	.	/	.	/	/
CC1=C(C)CC2(C(=O)NC(=S)NC2=O)C(C)C1 (stereo unspecified)	.	.	.	.	/	.	/	/
Cc1cc(/C=C2\C(=O)NC(=O)N(Cc3ccccc3Cl)C2=O)c(C)n1-c1ccc(C(=O)O)cc1	39	.	.	.	.	.	59	18
Cc1ccc(OCCn2cccc2/C=C2/C(=O)NC(=O)N(Cc3ccco3)C2=O)cc1	36	.	.	.	.	.	.	8.7
Cc1cc(/C=C2\C(=O)NC(=O)N(Cc3ccccc3)C2=O)c(C)n1-c1ccc(Cl)c(C(=O)O)c1	43	.	.	.	.	.	65	24
Cc1cc(/C=C2\C(=O)NC(=O)N(Cc3ccco3)C2=O)c(C)n1-c1ccc(C(=O)O)cc1	.	.	.	.	.	.	/	/
CC1CCN(C(CC(=O)c2ccccc2)C(=O)c2ccccc2)CC1 (stereo unspecified)	.	.	.	.	/	.	/	/
CCOc1cc(C2C(C#N)=C(N)Oc3c2c(=O)oc2ccccc32)ccc1OC(=O)c1cccs1 (stereo unspecified)	47	.	.	.	.	.	.	15
Brc1ccc2c(c1)-n1nncc1CN(CC1CCCCC1)C2	.	/	.	.	/	/	/	/
O=C(N/N=C/c1c(O)n(CCC2=CCCCC2)c(=S)[nH]c1=O)c1ccccc1	70	.	.	.	.	.	73	32	DNA CAG DR=.;dCAG DNA bind=2.2;rCAG binder-2=0.99
O=C1NC(=O)N(Cc2ccccc2Cl)C(=O)/C1=C/c1cccs1	56	.	.	.	.	.	.	.
COc1ccc(/C=C2/C(=O)NC(=O)N(Cc3ccco3)C2=O)cc1	/	/	/	/	.	/	/	/
